In ChEMBL document CHEMBL2311362, “Fragment-based discovery of novel and selective mPGES-1 inhibitors Part 1: identification of sulfonamido-1,2,3-triazole-4,5-dicarboxylic acid” (Bioorg Med Chem Lett, 2013):
Activity calls are given as the source filed them. The rule behind the calls is not given here.

Columns and labels:
Prostaglandin E synthase = biological target: T1, Prostaglandin E synthase (Homo sapiens, UniProt O14684); test: Inhibition of mPGES1 (unknown origin) using PGH2 as substrate incubated for 30 mins prior to substrate addition by PGH2-coupled spectrophotometric analysis
T1 sequence (O14684 whole entry): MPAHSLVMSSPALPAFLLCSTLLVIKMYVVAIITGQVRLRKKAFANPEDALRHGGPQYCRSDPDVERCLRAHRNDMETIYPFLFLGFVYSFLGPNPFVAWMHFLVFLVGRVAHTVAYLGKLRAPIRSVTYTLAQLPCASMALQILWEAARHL
How it was run: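 Two-enzyme coupled assay. 110 nM mPGES-1 and 220 nM 15-PGDH in 200 µL buffer (50 mM Tris-HCl pH 7.5, 50 µM PMA, 2 mM reduced glutathione, 1 mM NAD+, 0.1 mM DTT), compound added in 1 µL DMSO, preincubated 30 min. Started with cold PGH2 (14 µM final). NADH read by fluorescence, excitation 340 nm, emission 468 nm. IC50 from varying concentrations.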

[1] = Inhibition of rat mPGES1 expressed in CHOK21 cells using [3H]PGH2 as substrate by radio-HPLC analysis; format: cell-based
[2] = biological target: T2, Prostaglandin E synthase (Homo sapiens) (UniProt O14684); test: Inhibition of human recombinant mPGES1 using PGH2 as substrate at 10 uM incubated for 5 mins prior to substrate addition measured after 5 mins by HPLC analysis in presence of triton-X-100
T2 sequence (whole entry): T1 sequence (O14684 whole entry)
How it was run: (§1)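 mPGES-1 inhibition measured at 10 µM test compound, run with and without 0.1% Triton X-100, following a previously published protocol. Reported as % inhibition.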

[3] = biological target: T2, Prostaglandin E synthase (Homo sapiens); test: Ratio of MK886 IC50 to compound IC50 for mPGES1 (unknown origin)
[4] = biological target: T3, Prostaglandin G/H synthase 2 (Homo sapiens) (UniProt P35354); test: Inhibition of human recombinant COX2 using arachidonic acid as substrate at 1 mM incubated for 10 mins prior to substrate addition measured for 2 mins by enzyme immunoassay
T3 sequence (whole entry): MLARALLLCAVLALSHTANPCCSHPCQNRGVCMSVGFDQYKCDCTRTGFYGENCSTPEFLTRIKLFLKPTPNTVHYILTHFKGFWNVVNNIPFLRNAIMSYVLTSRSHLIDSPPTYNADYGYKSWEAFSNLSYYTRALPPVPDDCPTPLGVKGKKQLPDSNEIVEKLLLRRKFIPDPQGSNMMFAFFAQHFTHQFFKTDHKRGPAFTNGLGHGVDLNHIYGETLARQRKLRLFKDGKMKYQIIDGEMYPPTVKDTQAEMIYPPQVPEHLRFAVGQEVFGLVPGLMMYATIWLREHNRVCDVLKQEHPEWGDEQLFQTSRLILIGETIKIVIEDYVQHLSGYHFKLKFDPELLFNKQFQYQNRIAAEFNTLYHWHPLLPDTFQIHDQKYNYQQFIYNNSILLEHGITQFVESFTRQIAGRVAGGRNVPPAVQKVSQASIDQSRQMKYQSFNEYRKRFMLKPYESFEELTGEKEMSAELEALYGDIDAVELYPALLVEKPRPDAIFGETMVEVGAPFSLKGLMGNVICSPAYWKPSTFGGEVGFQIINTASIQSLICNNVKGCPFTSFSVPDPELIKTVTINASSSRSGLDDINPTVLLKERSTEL

[5] = biological target: T2, Prostaglandin E synthase (Homo sapiens); test: Inhibition of human recombinant mPGES1 using PGH2 as substrate at 10 uM incubated for 5 mins prior to substrate addition measured after 5 mins by HPLC analysis; how it was run: as §1
[6] = Selectivity index, ratio of IC50 for ovine COX1 to IC50 for mPGES1 (unknown origin)
[7] = biological target: T4, Prostaglandin G/H synthase 1 (Ovis aries) (UniProt P05979); test: Inhibition of ovine COX1 using PGH2 as substrate at 1 mM incubated for 10 mins prior to substrate addition measured for 2 mins by enzyme immunoassay; conditions: in the assay text read “arachidonic acid” for “PGH2”
T4 sequence (whole entry): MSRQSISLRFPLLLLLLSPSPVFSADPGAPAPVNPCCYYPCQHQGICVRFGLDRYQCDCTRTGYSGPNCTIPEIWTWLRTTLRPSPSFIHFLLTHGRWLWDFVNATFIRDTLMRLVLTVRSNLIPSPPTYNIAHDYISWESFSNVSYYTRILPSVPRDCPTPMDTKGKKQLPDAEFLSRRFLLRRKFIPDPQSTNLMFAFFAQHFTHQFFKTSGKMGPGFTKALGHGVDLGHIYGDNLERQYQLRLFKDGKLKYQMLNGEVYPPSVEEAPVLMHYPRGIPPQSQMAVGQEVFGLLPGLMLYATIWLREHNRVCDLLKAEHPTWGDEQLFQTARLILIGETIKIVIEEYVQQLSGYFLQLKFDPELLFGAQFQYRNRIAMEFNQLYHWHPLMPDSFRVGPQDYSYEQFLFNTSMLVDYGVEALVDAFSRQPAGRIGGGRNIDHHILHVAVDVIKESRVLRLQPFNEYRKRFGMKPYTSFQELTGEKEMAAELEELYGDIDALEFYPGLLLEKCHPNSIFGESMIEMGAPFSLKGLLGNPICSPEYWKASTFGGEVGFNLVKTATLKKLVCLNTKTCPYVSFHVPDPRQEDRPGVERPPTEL
How it was run: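 COX-1 (purified ovine) or COX-2 (purified human recombinant) preincubated with test compound 10 min at 37 °C, then tested at 1 mM. Prostanoid product quantified by enzyme immunoassay with a broadly specific antibody that binds all major prostaglandins (COX inhibitor screening kit).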

IC50 (Prostaglandin E synthase) [µM] | Structure (SMILES) | further results
23.3 | NC(=O)c1nnn(CCNS(=O)(=O)c2ccccc2)c1C(N)=O | –
12.9 | COC(=O)c1nnn(CCNS(=O)(=O)c2ccccc2)c1C(=O)OC | –
– | CC(C)c1ccc2c(c1)c(SC(C)(C)C)c(CC(C)(C)C(=O)O)n2Cc1ccc(Cl)cc1 | IC50 [1]: 3.2 µM
1.1 | O=C(O)c1nnn(CCN(c2ccccc2)S(=O)(=O)c2ccccc2)c1C(=O)O | inhibition [2]: 18.1%; Ratio IC50 [3]: 3.5; inhibition [4]: inactive; inhibition [5]: 69.1%; Ratio IC50 [6]: 1000; inhibition [7]: 50%
6.3 | Cc1ccc(S(=O)(=O)NCCCn2nnc(C(=O)O)c2C(=O)O)cc1 | –
4 | CN(CCn1nnc(C(=O)O)c1C(=O)O)S(=O)(=O)c1ccccc1 | –
9.7 | CCS(=O)(=O)NCCn1nnc(C(=O)O)c1C(=O)O | –
4.2 | Cc1ccc(S(=O)(=O)NCCn2nnc(C(=O)O)c2C(=O)O)cc1 | –
4.1 | O=C(O)c1nnn(CCNS(=O)(=O)c2ccccc2)c1C(=O)O | –
4.4 | O=C(O)c1nnn(CCNS(=O)(=O)c2cccc(C(F)(F)F)c2)c1C(=O)O | –
3.8 | CCCN(CCn1nnc(C(=O)O)c1C(=O)O)S(=O)(=O)c1ccc(C)cc1 | –
3.3 | O=C(O)c1nnn(CCNS(=O)(=O)c2ccccc2C(F)(F)F)c1C(=O)O | –
10.3 | CS(=O)(=O)NCCn1nnc(C(=O)O)c1C(=O)O | –
6.9 | Cc1ccc(S(=O)(=O)NCn2nnc(C(=O)O)c2C(=O)O)cc1 | –
